Data on one compound can be found in ChEMBL document CHEMBL4406918, “Inhibitory Effects of Multivalent Polypeptides on the Proliferation and Metastasis of Breast Cancer Cells” (ACS Med Chem Lett, 2019).

Structures are written as SMILES. Calls of active or inactive are those of the source. The calls are words filed in the database; no cut-off is given here. A value given as a limit tells only on which side of the number the result lay.

Series [1] has as its system 4T1. Description: Antitumour activity against mouse 4T1 cells xenografted in BALB/c mouse assessed as increase in damage of tumor tissue at 10 mg/kg administered intratumorally and measured after 24 days by H and E staining based inverted optical microscopic method. It is filed as functional, organism-based. In a few lines: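 Tumours from 4T1-bearing BALB/c mice given 6 doses of 10 mg/kg (saline control) were sectioned and stained with H&E, plus CD31, Ki-67 and TUNEL.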

A short description of series [2]: Stability in fetal bovine serum assessed as parent compound remaining measured after 12 hrs by RP-HPLC analysis. The note with it: cattle, read-out: Stability. It is filed as ADME, cell-free, Bos taurus. In short, it runs like this:
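Peptides incubated in serum, and the fraction of intact YSL was measured over time up to 12 h, including a 4 h point.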

Series [3] concerns 4T1. The experiment in a line: Induction of cell cycle arrest in mouse 4T1 cells assessed as accumulation at S phase at 0.4 mM incubated for 24 hrs by PI staining based flow cytometric analysis (Rvb =42.35%). Type of series: functional. In general terms: Flow cytometry measures light scatter and fluorescence of single cells or particles in a stream.
Series [4] deals with 4T1. The experiment in a line: Induction of apoptosis in mouse 4T1 cells assessed as early apoptotic cells at 0.4 mM incubated for 24 hrs by Annexin V-FITC/PI based FACS analysis (reference value: 0.76%). It is filed as functional.
Series [5] relates to 4T1. Description: Induction of apoptosis in mouse 4T1 cells assessed as late apoptotic cells at 0.4 mM incubated for 24 hrs by Annexin V-FITC/PI based FACS analysis (reference value: 6.62%). Type of series: functional.
In series [6] the test system is 4T1. Description: Inhibition of metastasis in mouse 4T1 cells assessed as formation of pseudopods at 0.2 mM incubated for 24 hrs by SEM analysis. Type of series: functional, cell-based. In short, it runs like this: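 4T1 cells treated 24 h, then imaged by scanning electron microscopy for pseudopod formation. Dendrimers were tested at 0.2 mM and the reference at 10–5 mM.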

In series [7] the test system is 4T1. Description: Antitumour activity against mouse 4T1 cells xenografted in BALB/c mouse assessed as reduction in size of lung tumor metastatic nodules at 10 mg/kg administered intratumorally and measured after 24 days by H and E staining based inverted optical microscopic method. It is filed as functional, organism-based. In short, it runs like this:
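After 6 doses of 10 mg/kg to 4T1 tumour-bearing BALB/c mice (saline control), lungs were photographed whole and examined histopathologically for the number and size of metastatic nodules.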

Series [8] can be described thus: Toxicity in BALB/c mouse xenografted with mouse 4T1 cells assessed as induction of morphological lesions in heart at 10 mg/kg administered intratumorally and measured after 24 days by H and E staining based inverted optical microscopic method. It is filed as organism-based. To be noted: in vivo, other, 576 h.

For the compound `COC(=O)[C@H](CCCCNC(=O)[C@H](CCCCNC(=O)[C@H](CCCCNC(=O)[C@H](CC(C)C)NC(=O)[C@H](CO)NC(=O)[C@@H](N)Cc1ccc(O)cc1)NC(=O)[C@H](CC(C)C)NC(=O)[C@H](CO)NC(=O)[C@@H](N)Cc1ccc(O)cc1)NC(=O)[C@H](CCCCNC(=O)[C@H](CC(C)C)NC(=O)[C@H](CO)NC(=O)[C@@H](N)Cc1ccc(O)cc1)NC(=O)[C@H](CC(C)C)NC(=O)[C@H](CO)NC(=O)[C@@H](N)Cc1ccc(O)cc1)NC(=O)[C@H](CCCCNC(=O)[C@H](CCCCNC(=O)[C@H](CC(C)C)NC(=O)[C@H](CO)NC(=O)[C@@H](N)Cc1ccc(O)cc1)NC(=O)[C@H](CC(C)C)NC(=O)[C@H](CO)NC(=O)[C@@H](N)Cc1ccc(O)cc1)NC(=O)[C@H](CCCCNC(=O)[C@H](CC(C)C)NC(=O)[C@H](CO)NC(=O)[C@@H](N)Cc1ccc(O)cc1)NC(=O)[C@H](CC(C)C)NC(=O)[C@H](CO)NC(=O)[C@@H](N)Cc1ccc(O)cc1`, the result in series [1] and in series [7] was Active. Further, in series [2], the remaining at 12 h is greater than 80%. Further, the Activity in series [3] was 46.42%; in series [4], 3.95%; in series [5], 56.2%; in series [8] it was “Non-Toxic”. For the same compound, the inhibition entry in series [6] is “inactive”.
